Experiment [1] can be described thus: Antioxidant activity assessed as superoxide radical scavenging activity by NBT dye reduction assay. It is filed as functional. In short, it runs like this:
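Superoxide generated by the NADH/PMS system. Scavenging read as inhibition (%) of O2•−-driven NBT reduction to diformazan at 560 nm. Tiron was the positive control. IC50 given as mean ± SE, five experiments in triplicate.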

The nature of experiment [2]: Antioxidant activity assessed as hydrogen peroxide scavenging activity at 1 mM by lucigenin oxidation assay. It is filed as functional.
Experiment [3] is described as follows: Antioxidant activity assessed as singlet oxygen scavenging activity by fluorescent rhodamine formation assay. It is filed as functional. In short, it runs like this: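 Singlet oxygen scavenging monitored as inhibition (%) of 1O2-induced oxidation of non-fluorescent dihydrorhodamine to fluorescent rhodamine. Ascorbic acid was the positive control. IC50 given as mean ± SE, five experiments in triplicate.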

Experiment [4] in a line: Antioxidant activity assessed as hypochlorous acid scavenging activity at 200 uM by fluorescent rhodamine formation assay. It is filed as functional. Put shortly:
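HOCl was made by bringing 1% (m/v) NaOCl to pH 6.2 with 10% H2SO4. Scavenging was read as inhibition (%) of HOCl-induced oxidation of dihydrorhodamine to fluorescent rhodamine. Value given as mean % at the highest tested concentration (200 µM). Five experiments in triplicate.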

Experiment [5] in a line: Antioxidant activity assessed as peroxyl radical scavenging activity by measuring oxygen radical absorbance capacity. It is filed as functional. The arrangement: reference not given here.
Experiment [6] is described as follows: Antioxidant activity assessed as nitric oxide scavenging activity by fluorescent triazofluorescein formation assay. Format: functional. Put shortly:
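NO scavenging measured as inhibition (%) of NO-induced oxidation of non-fluorescent DAF-2 to fluorescent triazolofluorescein. Rutin was the positive control. IC50 given as mean ± SE, five experiments in triplicate.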

Experiment [7] in a line: Antioxidant activity assessed as peroxynitrite scavenging activity in absence of NaHCO3 by fluorescent rhodamine formation assay. It is filed as functional.
Experiment [8] in a line: Antioxidant activity assessed as peroxynitrite scavenging activity in presence of NaHCO3 by fluorescent rhodamine formation assay. Format: functional.
Experiment [9] can be described thus: Reducing activity assessed as reduction of ferric ion by reducing power assay. In short, it runs like this:
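Compounds in 1:4 water/DMSO were mixed with 0.2 M phosphate buffer pH 6.6 and 1% w/v K3Fe(CN)6, then held 20 min at 50 °C. After 10% w/v TCA and centrifugation (10 min, 3000 g), the supernatant was diluted with water plus 0.1% w/v FeCl3 and read at 700 nm. Ascorbic acid was the positive control. Values are mean ± SE of triplicates.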

Experiment [10] is described as follows: Iron chelating activity assessed as Fe(2+)-compound complex formation at 10 uM by UV-Vis absorption spectroscopy. Format: functional. In short, it runs like this:
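Iron chelation checked from changes in the UV–vis spectrum (300–600 nm) of a 10 µM (final) compound solution in 20 mM phosphate buffer, pH 7.2. Fe(II) was added sequentially to 0, 2, 4, 6, 8, 10, 12, 14 and 16 µM.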

A short description of experiment [11]: Antioxidant activity assessed as hydrogen peroxide scavenging activity by lucigenin oxidation assay. Format: functional. Put shortly:
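H2O2 scavenging followed as inhibition (%) of H2O2-induced lucigenin oxidation on a microplate reader. Ascorbic acid was the positive control. IC50 reported as mean ± SE from five experiments, each in triplicate.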

Experiment [12] can be described thus: Antioxidant activity assessed as hypochlorous acid scavenging activity by fluorescent rhodamine formation assay. It is filed as functional. In short, it runs like this: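 Fluorescent assay of HOCl-induced dihydrorhodamine oxidation to rhodamine, with HOCl from 1% (m/v) NaOCl adjusted to pH 6.2 with 10% H2SO4. Lipoic acid was the positive control. IC50 (mean ± SE) comes from % inhibition, five experiments in triplicate.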

Each structure is given as a SMILES string. Active and inactive are the calls of the source. No cut-off for these calls is given here.

By IC50 is commonly meant the point on the concentration scale where inhibition reaches its midpoint. For `COc1ccc(/C=C/c2cc(=O)c3ccc(O)c(O)c3o2)cc1OC`, the IC50 came to 26 µM in experiment [1]; 9.95 µM in experiment [3]; 0.254 µM in experiment [6]; 0.59 µM in experiment [7]; 2.08 µM in [8]. The Activity was found to be 31% in experiment [2], 47% in [4] and 1.4 in experiment [5]. The result in [9] and in experiment [10] was Active.
On to `O=S(=O)(O)c1cc(O)c(O)c(S(=O)(=O)O)c1` [TIRON], for which the IC50 in experiment [1] turned out to be 288 µM.
In the case of `O=c1cc(/C=C/c2ccc(O)c(O)c2)oc2c(O)c(O)ccc12`, the IC50 in experiment [1] came to 17.8 µM; in experiment [11] it was 799 µM; in experiment [3] it was 4.69 µM; in experiment [12], 67.2 µM; in experiment [6], 0.193 µM; in experiment [7], 0.85 µM. Also, in experiment [8], the IC50 was 1.59 µM. In addition, the Activity in [5] was 2.58. For the same molecule, the outcome in experiment [9] and in experiment [10] was Active.
With `COc1ccc2c(=O)cc(/C=C/c3ccc(O)c(O)c3)oc2c1OC`, the IC50 was found to be 20.8 µM in experiment [1]; 702 µM in [11]; 7.97 µM in [3]; 4.67 µM in [12]; 0.368 µM in experiment [6]; 1.21 µM in experiment [7]. In experiment [8], the IC50 is 0.93 µM. For the same molecule, in experiment [5], the Activity was found to be 2.74. The result in experiment [9] and in experiment [10] was Active.
For the molecule `CCCCCCc1c(-c2ccc(O)c(O)c2)oc2cc(O)cc(O)c2c1=O`, the IC50 was 62.8 µM in experiment [1]; 348 µM in experiment [11]; 58.6 µM in [3]; 2.49 µM in experiment [12]; 3.29 µM in experiment [6]; 1.48 µM in [7]. Besides, the half-inhibitory concentration (IC50) in experiment [8] worked out at 1.8 µM. For the same molecule, in experiment [5], the Activity was found to be 2. Further, the result in experiment [9] was Active.
As for `CCCCCCCCCCc1c(-c2ccc(O)c(O)c2)oc2cc(O)cc(O)c2c1=O`, the IC50 was found to be 78 µM in experiment [1]; 236 µM in experiment [11]; 7.9 µM in [3]; 1.7 µM in experiment [12]; 4.85 µM in experiment [6]; 0.83 µM in experiment [7]. In addition, the half-inhibitory concentration (IC50) in [8] turned out to be 1.82 µM. Further, the Activity in [5] was found to be 1.63.
Regarding `O=c1c2ccccc2[se]n1-c1ccccc1` [EBSELEN], the 50% inhibitory concentration (IC50) in experiment [7] is 1 µM; in experiment [8] it was 5.27 µM.
As to `O=C(O)CCCCC1CCSS1` (stereo not drawn) [LIPOIC ACID, ALPHA], the 50% inhibitory concentration (IC50) in experiment [12] stood at 1.95 µM.
`O=C(c1ccc(O)c(O)c1)c1c(-c2ccc(O)c(O)c2)oc2cc(O)cc(O)c2c1=O`: the 50% inhibitory concentration (IC50) turned out to be 19.5 µM in experiment [1]; 367 µM in experiment [11]; 43 µM in experiment [3]; 2.29 µM in experiment [12]; 3.62 µM in experiment [6]; 0.66 µM in experiment [7]. The IC50 in [8] is 1.97 µM. Also, the Activity in [5] was 4.32. Moreover, the outcome in experiment [9] was Active.
As to `O=C1O[C@H]([C@@H](O)CO)C(O)=C1O` [ASCORBIC ACID], the IC50 in experiment [11] amounted to 567 µM; in [3], 10.2 µM. The Activity in [5] worked out at 0.405. For the same molecule, the result in experiment [9] was Active.
Consider `CCCCc1c(-c2ccc(O)c(O)c2)oc2cc(O)cc(O)c2c1=O`, for which the IC50 turned out to be 51.8 µM in experiment [1]; 502 µM in experiment [11]; 61.8 µM in [3]; 1.45 µM in experiment [12]; 2.72 µM in experiment [6]; 0.6 µM in experiment [7]. The IC50 in [8] was determined as 1.24 µM. Further, in [5], the Activity amounted to 2.66. For the same molecule, the result in experiment [9] was Active.
With `C[C@@H]1O[C@@H](OC[C@H]2O[C@@H](Oc3c(-c4ccc(O)c(O)c4)oc4cc(O)cc(O)c4c3=O)[C@H](O)[C@@H](O)[C@@H]2O)[C@H](O)[C@H](O)[C@H]1O` [RUTIN], in experiment [6], the concentration for half-maximal inhibition (IC50) was 1.17 µM.

(Values after ChEMBL document CHEMBL1152628, “Synthesis and antioxidant properties of new chromone derivatives” (Bioorg Med Chem, 2009).)
